Assay results from different studies.
Each line is one published result; the experiments were not run side by side.
SLC6A3: Sodium-dependent dopamine transporter (SLC6A3, Homo sapiens, UniProt Q01959)
DRD3: D(3) dopamine receptor (DRD3, Homo sapiens, UniProt P35462)
PDE10A: cAMP and cAMP-inhibited cGMP 3',5'-cyclic phosphodiesterase 10A (PDE10A, Homo sapiens, UniProt Q9Y233)

`NC(=O)CC[C@H](N)C(=O)NCC(=O)NCC(=O)N[C@@H](CC(=O)O)C(=O)N[C@@H](Cc1ccccc1)C(=O)O` gave an inhibition of 49.9% (Angiotensin-converting enzyme (ACE, Homo sapiens, UniProt P12821); enzyme activity, inhibitor; 1.4 mM).
With `O[C@@H]1[C@H](O)[C@@H]2C[C@@H]2[C@H]1n1cnc2c(NCCC3CC3)nc(I)nc21` the inhibition was 9% (SLC6A3; ligand displacement, radioligand; 10 µM).
For `NC/C(=C\F)COc1cccc(Cn2c(=S)[nH]c(=O)c3[nH]cnc32)c1`, the inhibition was under 50% (DRD3; ligand displacement, radioligand; 10 µM).
With `CCOC(=O)[C@@]12C[C@@H]1[C@@H](n1cnc3c(Nc4ccccc4)nc(C#Cc4ccc(Cl)s4)nc31)[C@H](O)[C@@H]2O` the inhibition was 89% (SLC6A3; ligand displacement, radioligand; 10 µM).
`COc1ccc2c(Cc3cccc(-c4ccccc4)c3)nccc2c1` gave an inhibition of 3% (PDE10A; enzyme activity, inhibitor, FP; 0.1 µM).
With `C#Cc1cc(-c2cc(Nc3nc(N[C@@H](C)c4ccc(F)cn4)ncc3Cl)n[nH]2)ccc1C=O` the inhibition was 53.5% (Dual specificity protein kinase CLK4 (CLK4, Homo sapiens, UniProt Q9HAZ1); enzyme activity, inhibitor; 0.2 µM).
With `Cc1cc(O)c(-c2ccc([C@@H](C)CN(C)C)cc2)c2c1[nH]c(=O)c1sccc12` the inhibition was 8.12% (Serine/threonine-protein kinase ATR (ATR, Homo sapiens, UniProt Q13535); cell-free assay, inhibitor; 0.1 µM, lysate).
With `CCN1/C(=C/C(C)=O)Sc2ccc(F)cc21` the inhibition was 0% (DRD3; ligand displacement, radioligand; 10 µM).
The inhibition of `COc1ccc2ccnc(Cc3ccc(OC)c(OC)c3)c2c1` is reported as 11% (PDE10A; enzyme activity, inhibitor, FP; 0.1 µM).
`CCOC(=O)[C@@]12C[C@@H]1[C@@H](n1cnc3c(NCc4cccc(Cl)c4)nc(I)nc31)[C@H](O)[C@@H]2O` has an inhibition of 37% (SLC6A3; ligand displacement, radioligand; 10 µM).
`COc1ccc(-c2cccc(Cc3ncnc4cc(OC)c(OC)cc34)c2)cc1OC` has an inhibition of 85% (PDE10A; enzyme activity, inhibitor, FP; 0.1 µM).
For `N#CC[C@@]12C[C@@H]1[C@@H](n1cnc3c(NCCCCCc4ccccc4)nc(C#Cc4ccc(Cl)s4)nc31)[C@H](O)[C@@H]2O`, the inhibition was 7% (SLC6A3; ligand displacement, radioligand; 10 µM).
For `COc1ccc2c(Cc3cccc(-c4ccccc4)c3)ccnc2c1`, the inhibition was 22% (PDE10A; enzyme activity, inhibitor, FP; 0.1 µM).
`CNC(=O)[C@@]12C[C@@H]1[C@@H](n1cnc3c(NCc4cccc(Cl)c4)nc(C#Cc4ccc(Cl)s4)nc31)[C@H](O)[C@@H]2O` has an inhibition of 75% (SLC6A3; ligand displacement, radioligand; 10 µM).
For `COc1ccc2c(Cc3cccc(-c4ccccc4)c3)ncnc2c1`, the inhibition was 22% (PDE10A; enzyme activity, inhibitor, FP; 0.1 µM).
`Cc1cc(F)cc2c(CCC(=O)N[C@@H]3C(=O)NC[C@H]3O)c(-c3ccc(F)cc3)[nH]c12` gave an inhibition of 17% (SLC6A3; cell-free assay; 10 µM).
`OC[C@@]12C[C@@H]1[C@@H](n1cnc3c(NCCCCCCc4ccccc4)nc(I)nc31)[C@H](O)[C@@H]2O` has an inhibition of 79% (SLC6A3; ligand displacement, radioligand; 10 µM).
`c1ccc2c(Cc3ccc4cnn(C5COC5)c4c3)nccc2c1` has an inhibition of 6% (PDE10A; enzyme activity, inhibitor, FP; 0.1 µM).
